Published values pooled from the literature.
Protocols differ between the studies behind these lines.
pH: 7.4

C=CC(=O)N1CC2(CCN(c3nc4c(c(-c5c(C)ccc6[nH]ncc56)c3C#N)CCC(C)(C)C4)C2)C1 — logD: 4.3
N=C(CC(O)c1cc2c(F)cc(F)cc2c2cc(C(F)(F)F)ccc12)Nc1ccc(F)c(F)c1 (stereo not shown) — logD: 4.96
C[C@@H]1CN(c2cccc(-c3ccc4ncnc(Nc5ncco5)c4c3)c2)C[C@H](C)O1 — logD (shake flask; aqueous buffer): > 3.6
Cc1ccc(Nc2cnnc3ccc(-c4ccc(N5CCCN(C)CC5)cc4)cc23)cn1 — logD (shake flask; aqueous buffer): 3.3
CNS(=O)(=O)c1ccc(Nc2ncc(C(F)(F)F)c([C@H]3CC[C@](C)(O)CC3)n2)c(C)c1 — logD (shake flask; aqueous buffer; 1 h): 3.6
O=C(O)c1ccc(NS(=O)(=O)c2ccc(Cl)c(Cl)c2)cc1 — logD (shake flask; aqueous buffer): 0.6
C=CC(=O)N1CC2(CCN(c3nc4c(c(-c5cc(O)cc6ccccc56)c3C#N)COC(C)(C)C4)C2)C1 — logD: 4.3
CC(C)N=c1cc2n(-c3ccc(Cl)cc3)c3ccccc3nc-2cc1Nc1ccc(Cl)cc1 — logD (shake flask; aqueous buffer): 5.76
CCOCC(=O)N1CCC[C@H](C(=O)NCc2nc(-c3ccc(C#N)nc3)cs2)C1 — logD (shake flask; aqueous buffer): 1
c1cc(-c2ccc3ncnc(Nc4ncco4)c3c2)nc(N2CCOCC2)n1 — logD (shake flask; aqueous buffer): 3.4
N[C@@H](COCC(=O)N1CCC[C@H](C(=O)NCc2nc(-c3ccc(C(F)(F)F)cc3)cs2)C1)c1ccccc1 — logD (shake flask; aqueous buffer): 3
Cc1nc(Nc2ncnc3ccc(-c4cccc(N5CCOCC5)c4)cc23)oc1C — logD (shake flask; aqueous buffer): 4.3
C=CC(=O)N1CC2(CCN(c3nc4c(c(-c5cc(O)cc6ccccc56)c3Cl)COC(C)(C)C4)C2)C1 — logD: 4.9
C[C@@H]1COCCN1c1cccc(-c2ccc3ncnc(Nc4ncco4)c3c2)c1 — logD (shake flask; aqueous buffer): 4.2
C[C@H](O)c1cnc(NS(=O)(=O)c2ccc(C(F)(F)F)c(Cl)c2)nc1 — logD (shake flask; aqueous buffer): 0.4
COc1cnc(Nc2cnnc3ccc(-c4ccc(N5CCN(C)CC5)cc4)cc23)nc1 — logD (shake flask; aqueous buffer): 3.2
C=C1C[C@@]23CC[C@H]4[C@@](C)(CCC[C@@]4(C)C(=O)O[C@@H]4O[C@H](CO)[C@@H](O)[C@H](O)[C@H]4O)[C@@H]2CC[C@]1(O[C@@H]1O[C@H](CO)[C@@H](O)[C@H](O)[C@H]1O)C3 — logD (shake flask; aqueous buffer): -1.45
CCN(CC)c1ccc(C=NNC(=O)c2ccccn2)c(O)c1 — logD (shake flask; aqueous buffer; 24 h): 3.48
NCCOCC(=O)N1CCC[C@H](C(=O)NCc2nc(-c3ccc(C(F)(F)F)cc3)cs2)C1 — logD (shake flask; aqueous buffer): 0.47
O=[N+]([O-])c1ccc(Nc2ncnc3ccc(-c4cccc(N5CCOCC5)c4)cc23)cc1C(F)(F)F — logD (shake flask; aqueous buffer): > 3.4
C[C@H](O)c1ccc(NS(=O)(=O)c2ccc(OCC3CCC3)c(Cl)c2)c2nn(C)cc12 — logD (shake flask; aqueous buffer): 3.8
c1cc(-c2ccc3ncnc(Nc4ncco4)c3c2)cc(N2CC3(COC3)C2)c1 — logD (shake flask; aqueous buffer): > 4
C[C@H](O)c1cnc(NS(=O)(=O)c2ccc(Cl)c(Cl)c2)nc1 — logD (shake flask; aqueous buffer): 0.5
CC(C)NCCOCC(=O)N1CCC[C@H](C(=O)NCc2nc(-c3ccc(C(F)(F)F)cc3)cs2)C1 — logD (shake flask; aqueous buffer): 1.5
Clc1cccc(Nc2ncnc3ccc(-c4cccc(N5CCOCC5)c4)cc23)c1 — logD (shake flask; aqueous buffer): 5.3
O=C(NCc1nc(-c2ccc(C(F)(F)F)cc2)cs1)[C@H]1CCCN(C(=O)CO[C@H]2CCCNC2)C1 — logD (shake flask; aqueous buffer): 0.81
CN1CCC(Nc2ncnc3ccc(-c4cccc(N5CCOCC5)c4)cc23)CC1 — logD (shake flask; aqueous buffer): 2.5
CNS(=O)(=O)c1ccc(Nc2ncc(C(F)(F)F)c(N3CCC(C)(O)CC3)n2)c(C)c1 — logD (shake flask; aqueous buffer; 1 h): 3.8
